Assay results of several laboratories.
Each line is one published result; the experiments were not run side by side.

| Structure (SMILES) | system | conditions | Cmax |
| --- | --- | --- | --- |
| COC1=CC(c2ccc[nH]2)=N/C1=C\c1[nH]c(Cc2ccc(OC(F)(F)F)cc2)cc1Cc1ccc(OC(F)(F)F)cc1 | male CD-1 mouse, plasma | oral, 40 mg/kg, single dose | 3950 ng/mL |
| Cc1ccc(N(c2ccc(NC(=O)CN(C)c3ccccc3N3CCCC3=O)cc2)C(C)C)cc1 | male CD-1 mouse, plasma | oral, 20 mg/kg | 1000 ng/mL |
| NCc1ccc(-c2nn(Cc3ccccc3)c3ccccc23)o1 | male CD-1 mouse, plasma | oral, 10 mg/kg | 395 ng/mL |
| COC1=CC(c2ccc[nH]2)=N/C1=C\c1cc(Cc2ccc(OC(F)(F)F)cc2)c(C)[nH]1.Cl | male CD-1 mouse, plasma | oral, 40 mg/kg, single dose | 161 ng/mL |
| Cc1ncsc1-c1ccc([C@H](C)NC(=O)[C@@H]2C[C@@H](O)CN2C(=O)[C@@H](NC(=O)CCCCCCCCCCC(=O)NCCCn2cc(-c3ccc4c(c3)CCN4C(=O)Cc3cccc(OC(F)(F)F)c3)c3c(N)ncnc32)C(C)(C)C)cc1 | mouse, plasma | intravenous, 1 mg/kg | 2330 ng/mL |
| NCc1ccc(-c2nn(Cc3ccncc3)c3ccccc23)o1 | male CD-1 mouse, plasma | intraperitoneal, 30 mg/kg | 1150 ng/mL |
| Cc1nc2ccc(OCc3ccc(C(F)(F)F)cc3)cc2[nH]1 | male BALB/c mouse, plasma | intravenous, 1 mg/kg | 4540 ng/mL |
| COc1cccc2c(N3CCC(CCP(=O)(O)O)CC3)ncnc12 | female BALB/c mouse, serum | subcutaneous, 50 mg/kg, tumour-bearing | 23000 ng/mL |
| CCOC(=O)c1c(NC(=O)CNC(C)C)sc2c1CCCCC2 | male mouse, plasma | intraperitoneal, 100 mg/kg, single dose | 6340 ng/mL |
| Cc1cc(-c2ccnc3[nH]cc(F)c23)cc(F)c1[C@@]1(O)[C@H](C)CN(C(=O)CN)C[C@@H]1C | male CD-1 mouse, plasma | oral, 3 mg/kg | 1260 ng/mL |
| CC[C@H](C)[C@H](NC(=O)[C@H](CCC(=O)O)NC(=O)[C@H](CO)NC(=O)[C@@H](NC(=O)[C@@H](N)CO)C(C)C)C(=O)N[C@@H](CCC(N)=O)C(=O)N[C@@H](CC(C)C)C(=O)N[C@@H](CCSC)C(=O)N[C@@H](Cc1cnc[nH]1)C(=O)N[C@@H](CC(N)=O)C(=O)N[C@@H](CC(C)C)C(=O)NCC(=O)N[C@@H](CCCCN)C(=O)N[C@@H](Cc1cnc[nH]1)C(=O)N[C@@H](CC(C)C)C(=O)N[C@@H](CC(N)=O)C(=O)N[C@@H](CO)C(=O)N[C@@H](CCSC)C(=O)N[C@@H](CCC(=O)O)C(=O)N[C@@H](CCCNC(=N)N)C(=O)N[C@H](C(=O)N[C@@H](CCC(=O)O)C(=O)N[C@@H](Cc1c[nH]c2ccccc12)C(=O)N[C@@H](CC(C)C)C(=O)N[C@@H](CCCNC(=N)N)C(=O)N[C@@H](CCCCN)C(=O)N[C@@H](CCCCN)C(=O)N[C@@H](CC(C)C)C(=O)N[C@@H](CCC(N)=O)C(=O)N[C@@H](CC(=O)O)C(=O)N[C@H](C(=O)N[C@@H](Cc1cnc[nH]1)C(=O)N[C@@H](CC(N)=O)C(=O)N[C@@H](Cc1ccccc1)C(N)=O)C(C)C)C(C)C | female CD-1 mouse, serum | intravenous, 10 nmol/kg | 8 nM |
| CC(C)(C)c1sc2ncnc(Oc3c(F)cccc3OC(F)(F)F)c2c1-c1ccc(Cl)cc1 | mouse, plasma | intravenous, 1 mg/kg, single dose | 2560 ng/mL |
| Cc1cc(-c2ccnc3[nH]cc(F)c23)cc(F)c1[C@@]1(O)[C@H](C)CN(C2CCS(=O)(=O)CC2)C[C@@H]1C | male CD-1 mouse, plasma | intravenous, 1 mg/kg | 1620 ng/mL |
| OCc1nc2ccc(NCc3ccc(C(F)(F)F)cc3)cc2[nH]1 | male BALB/c mouse, plasma | oral, 10 mg/kg | 1790 ng/mL |
| CN(C)C(=O)c1cc2cnc(Nc3ccc(-c4ccc5c(=O)cc(N6CCOCC6)oc5c4)cc3)nc2n1C1CCCC1 | BALB/c mouse, plasma | oral, 20 mg/kg | 1440 ng/mL |
| OCc1ccc(-c2nn(Cc3ccccc3)c3ccccc23)o1 | male CD-1 mouse, plasma | oral, 10 mg/kg | 220 ng/mL |
| Cc1ncsc1-c1ccc([C@H](C)NC(=O)[C@@H]2C[C@@H](O)CN2C(=O)[C@@H](NC(=O)CCc2ccc(C#Cc3ccc(C(=O)NCCCn4cc(-c5ccc6c(c5)CCN6C(=O)Cc5cccc(OC(F)(F)F)c5)c5c(N)ncnc54)cc3)cn2)C(C)(C)C)cc1 | male C57BL/6 mouse, plasma | intravenous, 1 mg/kg | 11900 ng/mL |
| COc1cc(C2C3=C(COC3=O)N(CCO)c3cc4c(cc32)CCC4)cc(OC)c1OC (centres unmarked) | female C57BL/6 mouse, plasma | intraperitoneal, 50 mg/kg | 1040 ng/mL |
| O=C1CCC(N2Cc3cc(C4CCN(Cc5ccccc5)CC4)ccc3C2=O)C(=O)N1 (centres unmarked) | male CD-1 mouse, plasma | intravenous, 1 mg/kg | 204 ng/mL |
| Cc1ccc(OCC(=O)N[C@@H](Cc2c[nH]c3ccccc23)C(=O)OC(C)C)cc1 | male Sprague-Dawley mouse, plasma | oral, 20 mg/kg | 2560 ng/mL |
